≈ marks a conversion by molar mass, not a printed value. Calls of active or inactive are those of the source. The calls are words filed in the database; no cut-off is given here.
Assays:
Caco-2 [1] = assay: Cytotoxicity against human Caco2 cells assessed as inhibition of cell viability incubated for 72 hrs by MTT assay; assay type: functional, cell-based; conditions: Caco-2, 72 h
In short: (§1)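 Cells seeded at 2,000–4,000 per well and left 24 h. They are then exposed to a range of compound concentrations for 72 h. Survival is read by adding CCK-8 solution and measuring absorbance at 450 nm. Mitomycin is the reference control.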

Jurkat = assay: Cytotoxicity against human Jurkat cells assessed as inhibition of cell viability incubated for 72 hrs by MTT assay; assay type: functional, cell-based; in short: as §1
A549 = assay: Cytotoxicity against human A549 cells assessed as inhibition of cell viability incubated for 72 hrs by MTT assay; assay type: functional, cell-based; conditions: A549, 72 h; in short: as §1
SK-BR-3 [2] = assay: Cytotoxicity against human SKBR3 cells assessed as inhibition of cell viability incubated for 72 hrs by MTT assay; assay type: functional, cell-based; conditions: SK-BR-3, 72 h; in short: as §1
Staphylococcus aureus [3] = assay: Antimicrobial activity against Staphylococcus aureus ATCC 29213 incubated for 18 hrs by resazurin staining based microbroth dilution assay; assay type: functional; conditions: ATCC 29213, 18 h
In short: (§2)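 Strains grown overnight, diluted to 10^6 CFU/mL in LB broth. Compounds in DMSO, serially diluted in LB (pg/mL to ng/mL range), mixed 1:1 with bacterial suspension. Vancomycin is the reference, 0.03125–16 μg/mL. Plates incubated 37 °C for 18 h, then resazurin added for read-out. Duplicates per plate.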

Staphylococcus aureus [4] = assay: Antimicrobial activity against Methicillin-resistant Staphylococcus aureus incubated for 18 hrs by resazurin staining based microbroth dilution assay; assay type: functional
In short: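 Overnight culture diluted to 106 CFU/mL in LB broth, mixed 1:1 with compound serially diluted in LB on the plate from DMSO stock (1–512 ng/mL and 1–512 pg/mL series; vancomycin 0.03125–16 μg/mL). Incubated 37 °C for 18 h, then resazurin added to read growth; MIC taken from broth microdilution, duplicate per plate. Strain is a local hospital MRSA isolate.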

Escherichia coli = assay: Antimicrobial activity against Escherichia coli incubated for 18 hrs by resazurin staining based microbroth dilution assay; assay type: functional; in short: as §2
Staphylococcus aureus [5] = assay: Potency index, ratio of MIC for vancomycin to MIC for test compound for antimicrobial activity against Staphylococcus aureus ATCC 29213; assay type: functional
In short: (§3)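 Overnight bacterial cultures diluted to 10^6 CFU/mL in LB broth, mixed 1:1 with LB holding serial dilutions of test compound (DMSO stocks, 1–512 pg/mL and 1–512 ng/mL series) or vancomycin (0.03125–16 μg/mL). Incubated 37 °C, 18 h, then resazurin added for read-out. Run in duplicate per plate. Index is vancomycin MIC divided by test-compound MIC.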

SK-BR-3 [6] = assay: Cytotoxicity against human SKBR3 cells assessed as inhibition of cell viability incubated for 8 hrs by rapid killing based MTT assay; assay type: functional
In short: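 Seeding was 2,000–4,000 cells/well, with 24 h attachment. Compound exposure at varying concentrations lasted only 8 h. Viability was read by CCK-8 absorbance at 450 nm. Mean ± SD of three replicates, with curves fitted.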

Staphylococcus aureus [7] = assay: Potency index, ratio of MIC for vancomycin to MIC for test compound for antimicrobial activity against Methicillin-resistant Staphylococcus aureus; assay type: functional; in short: as §3
Caco-2 [8] = assay: Potency index, ratio of YPM G IC50 to compound IC50 for cytotoxicity against human Caco2 cells by MTT assay; assay type: functional
SK-BR-3 [9] = assay: Potency index, ratio of YPM G IC50 to compound IC50 for cytotoxicity against human SKBR3 cells by MTT assay; assay type: functional

SMILES | IC50 (Caco-2 [1]) | IC50 (Jurkat) | IC50 (A549) | IC50 (SK-BR-3 [2]) | MIC (Staphylococcus aureus [3]) | MIC (Staphylococcus aureus [4]) | MIC (Escherichia coli) | Ratio IC50 (Staphylococcus aureus [5]) | Activity (SK-BR-3 [6]) | Ratio IC50 (Staphylococcus aureus [7]) | Ratio IC50 (Caco-2 [8]) | Ratio IC50 (SK-BR-3 [9])
O=C1c2ccccc2C(=O)c2c3c(cc(O)c21)[C@@]12O[C@@]1([C@H](O)CO)[C@H](C#C/C=C\C#C[C@H]2O)N3 | 55.2 nM | 0.62 nM | 3.41 nM | 24.2 nM | 0.002 ng/mL (≈ 0.00439 nM) | 0.002 ng/mL (≈ 0.00439 nM) | – | – | – | – | – | –
CO[C@@]12[C@H](COC(N)=O)C3=C(C(=O)C(C)=C(N)C3=O)N1C[C@@H]1N[C@@H]12 [MITOMYCIN] | 5800 nM | 430 nM | 270 nM | 1000 nM | – | – | – | – | – | – | – | –
CN[C@H](CC(C)C)C(=O)N[C@H]1C(=O)N[C@@H](CC(N)=O)C(=O)N[C@H]2C(=O)N[C@H]3C(=O)N[C@H](C(=O)N[C@H](C(=O)O)c4cc(O)cc(O)c4-c4cc3ccc4O)[C@H](O)c3ccc(c(Cl)c3)Oc3cc2cc(c3O[C@@H]2O[C@H](CO)[C@@H](O)[C@H](O)[C@H]2O[C@H]2C[C@](C)(N)[C@H](O)[C@H](C)O2)Oc2ccc(cc2Cl)[C@H]1O [VANCOMYCIN] | – | – | – | – | – | – | > 16000 ng/mL | – | – | – | – | –
C[C@@H](O)[C@@]12O[C@]13c1cc(O)c4c(c1N[C@H]2C#C/C=C\C#C[C@H]3O)C(=O)c1c(O)cccc1C4=O | 3.4 nM | 0.24 nM | 0.02 nM | 0.86 nM | < 0.001 ng/mL | < 0.001 ng/mL | 0.128 ng/mL (≈ 0.281 nM) | 1000000 | Active | 1000000 | 10 | 10
O=C1c2cccc(O)c2C(=O)c2c3c(cc(O)c21)[C@@]12O[C@@]1([C@H](O)CO)[C@H](C#C/C=C\C#C[C@H]2O)N3 | 3.16 nM | 0.17 nM | 0.24 nM | 2.56 nM | < 0.001 ng/mL | < 0.001 ng/mL | 0.032 ng/mL (≈ 0.0679 nM) | 1000000 | Active | 1000000 | 10 | 10

Source: ChEMBL document CHEMBL4414575, “Yangpumicins F and G, Enediyne Congeners from Micromonospora yangpuensis DSM 45577” (J Nat Prod, 2019)
